For one assay, the target named is hCCR5 (Homo sapiens, UniProt P51681). In words: Tango β-arrestin recruitment assay in U2OS-CCR5 cells. As to conditions: for inhibition at 1 µM: read-out: inhibition at 1 μM (%), β-arrestin recruitment in U2OS-CCR5 by 1 μM compound, in the presence of an EC80 concentration of CCL3, negative = CCL3 stimulation; for Hill slope (nH): inhibition of CCL3-induced β-arrestin recruitment in U2OS-CCR5. In kind it is cell-based. The method, boiled down:
(§1)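 Tango bla U2OS cells (human CCR2b or CCR5) were trypsinized and seeded at 10 000 cells/well in FreeStyle medium. Agonist mode: CCL2 or CCL3 for 16 h, 37 °C, 5% CO2. Antagonist mode: 30 min room-temperature preincubation with increasing compound (≤0.5% DMSO final), then 16 h with EC80 CCL2 (5 nM, CCR2) or CCL3 (14 nM, CCR5). LiveBLAzer-FRET B/G substrate 2 h; excitation 400 nm, 460/535 nm emission ratio.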
In general terms: Recruitment of arrestin is a read-out of receptor activation apart from second messengers.

The target of assay [1] is T1, hCCR2 (Homo sapiens, UniProt P41597).
T1 sequence (P41597 1-360 isoform P41597-2): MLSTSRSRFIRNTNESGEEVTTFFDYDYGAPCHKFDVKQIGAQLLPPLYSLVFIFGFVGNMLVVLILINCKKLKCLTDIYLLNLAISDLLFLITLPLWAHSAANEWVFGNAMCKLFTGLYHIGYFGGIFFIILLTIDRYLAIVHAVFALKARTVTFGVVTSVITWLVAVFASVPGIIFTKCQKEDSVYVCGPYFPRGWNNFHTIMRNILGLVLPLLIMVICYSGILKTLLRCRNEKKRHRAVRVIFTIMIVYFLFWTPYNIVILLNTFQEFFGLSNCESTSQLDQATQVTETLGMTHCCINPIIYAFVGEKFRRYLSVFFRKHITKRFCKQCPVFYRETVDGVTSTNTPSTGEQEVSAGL
In words: [3H]-CCR2-RA-[R] displacement binding assay on U2OS-CCR2b membranes. The note with it: for pKi ± SEM: displacement of ∼6 nM [3H]-CCR2-RA-[R] from U2OS cells stably expressing CCR2, 25 °C. Summed up:
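U2OS-CCR2b membranes (15–20 μg protein) were incubated with ~6 nM [3H]-CCR2-RA-[R] and at least 6 competitor concentrations. Buffer: 50 mM Tris-HCl, 5 mM MgCl2, 0.1% CHAPS, pH 7.4. Incubation 2 h at 25 °C. Rapid GF/B filtration, ten washes with ice-cold buffer (0.05% CHAPS), scintillation counting. Mean ± SEM of ≥3 experiments in duplicate.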

In assay [2] the target is T1, hCCR2. The assay can be described thus: Tango β-arrestin recruitment assay in U2OS-CCR2 cells. In kind it is cell-based. As to conditions: inhibition of CCL2-induced β-arrestin recruitment in U2OS-CCR2. Summed up:
as §1

For assay [3], the target named is T1, hCCR2. In words: CCL2-stimulated [35S]GTPγS binding assay on U2OS-CCR2 membranes. Format: biochemical. The note with it: for decrease of basal [35S]GTPγS binding levels: 1 μM compound, in absence of CCL2, 0% = basal activity, 100% = 100 nM CCL2. Summed up:
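U2OS-CCR2b cells are grown in McCoy's 5A with 10% FCS, G418, hygromycin and zeocin, switching to dialyzed FCS before harvest. Membranes are prepared by scraping in PBS, homogenizing in ice-cold 50 mM Tris-HCl, 5 mM MgCl2, pH 7.4, ultracentrifuging (31 000 rpm, 20 min, 4 °C) twice, storing at −80 °C and measuring protein by BCA. Values come from nonlinear regression, ≥3 experiments in duplicate.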

[4] abbreviates: CCL2 alone, [35S]GTPγS binding, U2OS-CCR2, 25 °C.

hCCR5, sequence (P51681 whole entry): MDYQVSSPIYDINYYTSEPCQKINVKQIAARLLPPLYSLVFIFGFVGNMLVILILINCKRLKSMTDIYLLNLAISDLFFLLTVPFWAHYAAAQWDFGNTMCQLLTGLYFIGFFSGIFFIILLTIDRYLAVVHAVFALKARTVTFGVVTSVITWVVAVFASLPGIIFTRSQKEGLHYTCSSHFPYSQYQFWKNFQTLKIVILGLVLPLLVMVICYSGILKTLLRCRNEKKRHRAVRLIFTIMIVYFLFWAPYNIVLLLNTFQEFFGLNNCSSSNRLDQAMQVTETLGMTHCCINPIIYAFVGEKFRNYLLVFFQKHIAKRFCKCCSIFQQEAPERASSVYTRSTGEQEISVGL

Regarding `COc1ccccc1Cc1c(C2CC2)[nH]c2nc(N)nn2c1=O` [Compound 12, 2-Amino-5-cyclopropyl-6-(2-methoxybenzyl)[1,2,4]triazolo[1,5-a]pyrimidin-7(4H)-one], the inhibition at 1 µM on hCCR5 is -20%.

For `Cc1ccc(-c2ccc3c(c2)C=C(C(=O)Nc2ccc(C[N+](C)(C)C4CCOCC4)cc2)CCC3)cc1.[Cl-]` [TAK-779, reference compound], the “Hill slope (nH)” value on hCCR5 is −1.1. For `Nc1nc2[nH]c(C3CCCC3)c(Cc3cccc(Cl)c3)c(=O)n2n1` [Compound 31, 2-Amino-6-(3-chlorobenzyl)-5-cyclopentyl[1,2,4]triazolo[1,5-a]pyrimidin-7(4H)-one], at hCCR2 [1], the “fold increased affinity for CCR2 compared to 30” value is on record as 4.5 fold. Take `CC(C)c1[nH]c2nc(N)nn2c(=O)c1Cc1ccc(Cl)c(Cl)c1` [Compound 38, 2-Amino-6-(3,4-dichlorobenzyl)-5-isopropyl[1,2,4]triazolo[1,5-a]pyrimidin-7(4H)-one]: at hCCR5, the “fold increase in CCR5 potency compared to 37” value was ~2 fold.

Broadly, the Ki is a measure of affinity in units of concentration, obtained from inhibition or displacement. Turning to `Cc1ccc(Cc2c(C3CC3)[nH]c3nc(N)nn3c2=O)cc1` [Compound 19, 2-Amino-5-cyclopropyl-6-(4-methylbenzyl)[1,2,4]triazolo[1,5-a]pyrimidin-7(4H)-one], the inhibition at 1 µM at hCCR5 was -57%. For the same compound, on hCCR2 [1], the Ki was determined as 3 nM and the “pKi ± SEM” value is 8.46 ± 0.03. Take `CC(=O)C1=C(O)C(=O)N(c2ccc(Cl)cc2F)[C@@H]1C1CCCCC1` [CCR2-RA-[R], reference compound]: the “Hill slope (nH)” value at hCCR5 was −2.4. In the case of `Cc1ccc(-c2[nH]c3nc(N)nn3c(=O)c2Cc2cccc(Cl)c2)cc1` [Compound 35, 2-Amino-6-(3-chlorobenzyl)-5-(p-tolyl)[1,2,4]triazolo[1,5-a]pyrimidin-7(4H)-one], at hCCR5, the inhibition at 1 µM was -13%. At hCCR2 [1], the “fold decrease in affinity for CCR2 compared to 8” value (from here on “fold decrease in affinity”) is on record as 122 fold. With `Cc1[nH]c2nc(N)nn2c(=O)c1Cc1cccc(Cl)c1` [Compound 24, 2-Amino-6-(3-chlorobenzyl)-5-methyl[1,2,4]triazolo[1,5-a]pyrimidin-7(4H)-one], on hCCR5, the inhibition at 1 µM is -35%. With `Cc1cccc(Cc2c(C3CC3)[nH]c3nc(N)nn3c2=O)c1` [Compound 13, 2-Amino-5-cyclopropyl-6-(3-methylbenzyl)[1,2,4]triazolo[1,5-a]pyrimidin-7(4H)-one], the inhibition at 1 µM at hCCR5 is > 60%. Also, the “pKi ± SEM” value at hCCR2 [1] was 8.61 ± 0.03.

As for `CCCCCc1[nH]c2nc(N)nn2c(=O)c1Cc1cccc(Cl)c1` [Compound 30, 2-Amino-6-(3-chlorobenzyl)-5-pentyl[1,2,4]triazolo[1,5-a]pyrimidin-7(4H)-one], the “pKi ± SEM” value at hCCR2 [1] was 8.14 ± 0.03. With `Nc1nc2[nH]c(C3CC3)c(Cc3ccc(Cl)cc3)c(=O)n2n1` [Compound 21, 2-Amino-6-(4-chlorobenzyl)-5-cyclopropyl[1,2,4]triazolo[1,5-a]pyrimidin-7(4H)-one], the “pKi ± SEM” value on hCCR2 [1] is 8.74 ± 0.05. For `CCCCc1[nH]c2nc(N)nn2c(=O)c1Cc1cccc(Cl)c1` [Compound 28, 2-Amino-5-butyl-6-(3-chlorobenzyl)[1,2,4]triazolo[1,5-a]pyrimidin-7(4H)-one], at hCCR5, the inhibition at 1 µM was > 60%. Moreover, at hCCR2 [1], the Ki amounted to 2 nM. On to `COc1cccc(Cc2c(C3CC3)[nH]c3nc(N)nn3c2=O)c1` [Compound 17, 2-Amino-5-cyclopropyl-6-(3-methoxybenzyl)[1,2,4]triazolo[1,5-a]pyrimidin-7(4H)-one], for which, at hCCR5, the inhibition at 1 µM was -27%. Moreover, the “pKi ± SEM” value on hCCR2 [1] was determined as 7.89 ± 0.07. On to `Cc1nc2[nH]c(C3CC3)c(Cc3cccc(Cl)c3)c(=O)n2n1` [Compound 7, 6-(3-Chlorobenzyl)-5-cyclopropyl-2-methyl[1,2,4]triazolo[1,5-a]pyrimidin-7(4H)-one], for which, on hCCR2 [1], the “pKi ± SEM” value was determined as 8.46 ± 0.05. With `Nc1nc2[nH]c(C3CC3)c(Cc3ccc(F)cc3)c(=O)n2n1` [Compound 20, 2-Amino-5-cyclopropyl-6-(4-fluorobenzyl)[1,2,4]triazolo[1,5-a]pyrimidin-7(4H)-one], the “pKi ± SEM” value on hCCR2 [1] came out at 8.39 ± 0.03.

Consider `Nc1nc2[nH]c(CCc3ccccc3)c(Cc3cccc(Cl)c3)c(=O)n2n1` [Compound 36, 2-Amino-6-(3-chlorobenzyl)-5-phenethyl[1,2,4]triazolo[1,5-a]pyrimidin-7(4H)-one], for which the inhibition at 1 µM at hCCR5 is -42%. In addition, the “fold decrease in affinity” value on hCCR2 [1] worked out at 40 fold. On to `Nc1nc2[nH]c(C3CC3)c(Cc3cccc(F)c3)c(=O)n2n1` [Compound 14, 2-Amino-5-cyclopropyl-6-(3-fluorobenzyl)[1,2,4]triazolo[1,5-a]pyrimidin-7(4H)-one], for which the inhibition at 1 µM at hCCR5 is < 45%. Turning to `Nc1nc2[nH]c(C3CC3)c(Cc3ccccc3)c(=O)n2n1` [Compound 9, 2-Amino-6-benzyl-5-cyclopropyl[1,2,4]triazolo[1,5-a]pyrimidin-7(4H)-one], the “fold decrease in affinity” value at hCCR2 [1] is on record as 5 fold. With `CC(C)c1[nH]c2nc(N)nn2c(=O)c1Cc1cc(Br)cc(Br)c1` [Compound 42, 2-Amino-6-(3,5-dibromobenzyl)-5-isopropyl[1,2,4]triazolo[1,5-a]pyrimidin 7(4H)-one], the inhibition at 1 µM at hCCR5 is ≤ 70%. Turning to `CCCCCCc1[nH]c2nc(N)nn2c(=O)c1Cc1cccc(Cl)c1` [Compound 32, 2-Amino-6-(3-chlorobenzyl)-5-hexyl[1,2,4]triazolo[1,5-a]pyrimidin-7(4H)-one], the inhibition at 1 µM on hCCR5 was -63%. As to `CC(C)c1[nH]c2nc(N)nn2c(=O)c1Cc1ccc(Cl)c(Br)c1` [Compound 43, 2-Amino-6-(3-bromo-4-chloro-benzyl)-5-isopropyl[1,2,4]triazolo[1,5-a]pyrimidin-7(4H)-one], the “Hill slope (nH)” value on hCCR5 is listed as −4.4; on hCCR2 [2], −3.4. Also, the “decrease of basal [35S]GTPγS binding levels” value on hCCR2 [3] was 7–8%. Turning to `Nc1nc2[nH]c(-c3ccccc3)c(Cc3cccc(Cl)c3)c(=O)n2n1` [Compound 34, 2-Amino-6-(3-chlorobenzyl)-5-phenyl[1,2,4]triazolo[1,5-a]pyrimidin-7(4H)-one], on hCCR5, the inhibition at 1 µM is -41%. Further, the “fold decrease in affinity” value at hCCR2 [1] amounted to 20 fold.

With `CC(C)c1[nH]c2nc(N)nn2c(=O)c1Cc1cccc(Cl)c1` [Compound 27, 2-Amino-6-(3-chlorobenzyl)-5-isopropyl[1,2,4]triazolo[1,5-a]pyrimidin-7(4H)-one], the “fold increase in CCR5 potency compared to 8” value at hCCR5 was 2 fold. `COc1ccc(Cc2c(C3CC3)[nH]c3nc(N)nn3c2=O)cc1` [Compound 23, 2-Amino-5-cyclopropyl-6-(4-methoxybenzyl)[1,2,4]triazolo[1,5-a]pyrimidin-7(4H)-one]: the inhibition at 1 µM on hCCR5 is -28%.

For `CC(C)c1[nH]c2nc(N)nn2c(=O)c1Cc1cccc(Cl)c1Cl` [Compound 39, 2-Amino-6-(2,3-dichlorobenzyl)-5-isopropyl[1,2,4]triazolo[1,5-a]pyrimidin-7(4H)-one], the “Hill slope (nH)” value is −3.7 at hCCR5 and −2.5 at hCCR2 [2]. Also, at hCCR2 [3], the “decrease of basal [35S]GTPγS binding levels” value is 7–8%. For `CCCc1[nH]c2nc(N)nn2c(=O)c1Cc1cccc(Cl)c1` [Compound 26, 2-Amino-6-(3-chlorobenzyl)-5-propyl[1,2,4]triazolo[1,5-a]pyrimidin-7(4H)-one], the inhibition at 1 µM at hCCR5 is > 60%. Further, at hCCR2 [1], the inhibition constant Ki was ~4 nM. The EC50 is the midpoint of the concentration-response curve. Read a low EC50 as higher potency in that assay. Take “CCL2: human recombinant chemokine, endogenous agonist of CCR2”: in the assay with hCCR2 [3] (setting [4]), the EC50 was 8 nM, the “Emax ± SEM (%)” value is on record as 107 ± 2% and the “pEC50 ± SEM” value is 8.10 ± 0.06.

(Values after PMC6935887 (Journal of Medicinal Chemistry, 2019).)
